In ChEMBL document CHEMBL2396597, “Synthesis and evaluation of novel orally active p53-MDM2 interaction inhibitors” (Bioorg Med Chem, 2013):

Tests used:
[1] = Metabolic stability in mouse liver microsomes assessed as compound remaining at 1 uM after 30 mins by LC-MS/MS analysis; format: ADME, Microsome; conditions: read-out: Stability
Procedure, shortened: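 Compound at 1 μM final was incubated with mouse hepatic microsomes (0.5 mg/mL protein) in sodium phosphate buffer pH 7.4 at 37°C. Reaction was started with an NADPH-generating system and stopped with MeOH after 30 min. Samples were centrifuged, and loss of parent was measured by LC-MS/MS as % remaining.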

[2] = AUC in NOD/SCID mouse at 100 mg/kg, po; format: ADME, organism-based; set-up: dose 100 mg/kg, route oral; conditions: plasma
[3] = Drug uptake in tumor of NOD/SCID mouse xenografted with human MV4-11 cells at 100 mg/kg, po measured at 4 hrs by LC-MS/MS analysis; format: ADME, organism-based, Neoplasm; set-up: dose 100 mg/kg, route oral; conditions: read-out: Drug uptake
Procedure, shortened: (§1)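 Tumor-bearing mice were given 100 mg/kg orally, suspended in Japanese Pharmacopoeia First Fluid (pH 1.2). Tumors were collected at 1, 2, 4, 6 and 24 h after dosing and homogenized. Tumor drug concentration was quantified by LC/MS/MS on an ODS column.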

[4] = Drug uptake in tumor of NOD/SCID mouse xenografted with human MV4-11 cells at 100 mg/kg, po measured at 6 hrs by LC-MS/MS analysis; format: ADME, organism-based, Neoplasm; set-up: dose 100 mg/kg, route oral; conditions: read-out: Drug uptake; procedure, shortened: as §1
[5] = Drug uptake in tumor of NOD/SCID mouse xenografted with human MV4-11 cells at 100 mg/kg, po measured at 2 hrs by LC-MS/MS analysis; format: ADME, organism-based, Neoplasm; set-up: dose 100 mg/kg, route oral; conditions: read-out: Drug uptake; procedure, shortened: as §1
[6] = Drug uptake in tumor of NOD/SCID mouse xenografted with human MV4-11 cells at 100 mg/kg, po measured at 1 hr by LC-MS/MS analysis; format: ADME, organism-based, Neoplasm; set-up: dose 100 mg/kg, route oral; conditions: read-out: Drug uptake; procedure, shortened: as §1
[7] = Plasma concentration in NOD/SCID mouse at 100 mg/kg, po measured at 1 hr; format: ADME, organism-based; set-up: dose 100 mg/kg, route oral
[8] = Plasma concentration in NOD/SCID mouse at 100 mg/kg, po measured at 24 hrs; format: ADME, organism-based; set-up: dose 100 mg/kg, route oral
[9] = Plasma concentration in NOD/SCID mouse at 100 mg/kg, po measured at 6 hrs; format: ADME, organism-based; set-up: dose 100 mg/kg, route oral
[10] = Plasma concentration in NOD/SCID mouse at 100 mg/kg, po measured at 2 hrs; format: ADME, organism-based; set-up: dose 100 mg/kg, route oral
[11] = Plasma concentration in NOD/SCID mouse at 100 mg/kg, po measured at 4 hrs; format: ADME, organism-based; set-up: dose 100 mg/kg, route oral
[12] = Drug uptake in tumor of NOD/SCID mouse xenografted with human MV4-11 cells at 100 mg/kg, po measured at 24 hrs by LC-MS/MS analysis; format: ADME, organism-based, Neoplasm; set-up: dose 100 mg/kg, route oral; conditions: read-out: Drug uptake; procedure, shortened: as §1

For `CC(C)C1=C(C(=O)N2CCC[C@H]2C(=O)N(C)C)SC2=N[C@@](C)(c3ccc(Cl)cc3)[C@@H](c3ccc(Cl)cc3)N21`, the remaining at 0.5 h, 1 µM [1] was 9%.

For `CC(=O)N1CCN(C(=O)[C@@H]2CC[C@@H](C)N2C(=O)C2=C(C(C)C)N3C(=N[C@@](C)(c4ccc(Cl)cc4)[C@H]3c3ccc(Cl)cc3)S2)C[C@H]1C`, the remaining at 0.5 h, 1 µM [1] was 55%.

In the case of `CC(=O)N1CCN(C(=O)[C@@H]2CC[C@@H](C)N2C(=O)C2=C(C(C)C)N3C(=N[C@@](C)(c4ccc(Cl)cc4)[C@H]3c3ccc(Cl)cc3)S2)C[C@@H]1C`, the remaining at 0.5 h, 1 µM [1] is reported as 65%.

`CC(C)C1=C(C(=O)N2[C@H](C)CC[C@H]2C(=O)N2CCN(C)C(C)(C)C2)SC2=N[C@@](C)(c3ccc(Cl)cc3)[C@@H](c3ccc(Cl)cc3)N21` gave a remaining at 0.5 h, 1 µM [1] of 84%.

Compound `CC[C@@H]1CC[C@@H](C(=O)N2CCN(C)[C@H](C)C2)N1C(=O)C1=C(C(C)C)N2C(=N[C@@](C)(c3ccc(Cl)cc3)[C@H]2c2ccc(Cl)cc2)S1` has a remaining at 0.5 h, 1 µM [1] of 76%.

`CC[C@@H]1CC[C@@H](C(=O)N2CCN(C)[C@@H](C)C2)N1C(=O)C1=C(C(C)C)N2C(=N[C@@](C)(c3ccc(Cl)cc3)[C@H]2c2ccc(Cl)cc2)S1` showed a remaining at 0.5 h, 1 µM [1] of 69%.

In the case of `CC[C@@H]1CC[C@@H](C(=O)N2CCN(C(C)=O)[C@H](C)C2)N1C(=O)C1=C(C(C)C)N2C(=N[C@@](C)(c3ccc(Cl)cc3)[C@H]2c2ccc(Cl)cc2)S1`, the AUC [2] is reported as 737 µg·h/mL, the concentration at 4 h [3] is reported as 31200 ng/mL and the concentration at 6 h [4] is reported as 25200 ng/mL. It also gave a concentration at 2 h [5] of 32700 ng/mL, a remaining at 0.5 h, 1 µM [1] of 59% and a concentration at 1 h [6] of 31500 ng/mL. The concentration at 1 h [7] was 59600 ng/mL, the concentration at 24 h [8] was 100 ng/mL and the concentration at 6 h [9] was 48200 ng/mL. It also gave a concentration at 2 h [10] of 68400 ng/mL and a concentration at 4 h [11] of 46400 ng/mL.

Work on `CC[C@@H]1CC[C@@H](C(=O)N2CCN(C(C)=O)[C@@H](C)C2)N1C(=O)C1=C(C(C)C)N2C(=N[C@@](C)(c3ccc(Cl)cc3)[C@H]2c2ccc(Cl)cc2)S1` yielded a remaining at 0.5 h, 1 µM [1] of 54%.

In the case of `CC[C@@H]1CC[C@@H](C(=O)N2CCN(C(C)=O)CC2)N1C(=O)C1=C(C(C)C)N2C(=N[C@@](C)(c3ccc(Cl)cc3)[C@H]2c2ccc(Cl)cc2)S1`, the remaining at 0.5 h, 1 µM [1] is reported as 38%.

With `CC[C@@H]1CC[C@@H](C(=O)N2CCOCC2)N1C(=O)C1=C(C(C)C)N2C(=N[C@@](C)(c3ccc(Cl)cc3)[C@H]2c2ccc(Cl)cc2)S1` the remaining at 0.5 h, 1 µM [1] was 6%.

`CC(C)C1=C(C(=O)N2[C@H](C)CC[C@H]2C(=O)N2CCN(C)[C@H](C)C2)SC2=N[C@@](C)(c3ccc(Cl)cc3)[C@@H](c3ccc(Cl)cc3)N21` gave an AUC [2] of 93.1 µg·h/mL, a concentration at 4 h [3] of 27900 ng/mL and a concentration at 6 h [4] of 27500 ng/mL. For the same compound, the concentration at 2 h [5] was 23300 ng/mL, the remaining at 0.5 h, 1 µM [1] was 74% and the concentration at 1 h [6] was 18900 ng/mL. The concentration at 1 h [7] was 6900 ng/mL, the concentration at 24 h [8] was 300 ng/mL and the concentration at 6 h [9] was 5700 ng/mL. The concentration at 2 h [10] was 7800 ng/mL, the concentration at 4 h [11] was 7500 ng/mL and the concentration at 24 h [12] was 4300 ng/mL.

`CC(C)C1=C(C(=O)N2[C@H](C)CC[C@H]2C(=O)N2CCN(C)[C@@H](C)C2)SC2=N[C@@](C)(c3ccc(Cl)cc3)[C@@H](c3ccc(Cl)cc3)N21` gave a remaining at 0.5 h, 1 µM [1] of 63%.

Compound `CC(C)C1=C(C(=O)N2[C@@H](C)CC[C@H]2C(=O)N(C)C)SC2=N[C@@](C)(c3ccc(Cl)cc3)[C@@H](c3ccc(Cl)cc3)N21` has a remaining at 0.5 h, 1 µM [1] of 39%.

For `CC[C@H]1CC[C@@H](C(=O)N(C)C)N1C(=O)C1=C(C(C)C)N2C(=N[C@@](C)(c3ccc(Cl)cc3)[C@H]2c2ccc(Cl)cc2)S1`, the remaining at 0.5 h, 1 µM [1] was 47%.

Work on `CC(C)C1=C(C(=O)N2[C@H](C)CC[C@H]2C(=O)N(C)C)SC2=N[C@@](C)(c3ccc(Cl)cc3)[C@@H](c3ccc(Cl)cc3)N21` yielded a remaining at 0.5 h, 1 µM [1] of 53%.

`CC[C@@H]1CC[C@@H](C(=O)N(C)C)N1C(=O)C1=C(C(C)C)N2C(=N[C@@](C)(c3ccc(Cl)cc3)[C@H]2c2ccc(Cl)cc2)S1` gave a remaining at 0.5 h, 1 µM [1] of 70%.

In the case of `CC(C)C1=C(C(=O)N2[C@H](C)CC[C@H]2C(=O)N2CCN(C)CC2)SC2=N[C@@](C)(c3ccc(Cl)cc3)[C@@H](c3ccc(Cl)cc3)N21`, the remaining at 0.5 h, 1 µM [1] is reported as 25%.

Compound `CC(=O)N1CCN(C(=O)[C@@H]2CC[C@@H](C)N2C(=O)C2=C(C(C)C)N3C(=N[C@@](C)(c4ccc(Cl)cc4)[C@H]3c3ccc(Cl)cc3)S2)CC1` has a remaining at 0.5 h, 1 µM [1] of 13%.

Compound `CC[C@@H]1CC[C@@H](C(=O)N2CCN(C)CC2)N1C(=O)C1=C(C(C)C)N2C(=N[C@@](C)(c3ccc(Cl)cc3)[C@H]2c2ccc(Cl)cc2)S1` has a remaining at 0.5 h, 1 µM [1] of 50%.
